Source: ChEMBL document CHEMBL1151263, “Cytotoxic phenylpropanoid glycosides from the stems of Smilax china” (2005)
≈ marks a conversion by molar mass, not a printed value.

Tests used:
Format in all cases: functional
[1] = test system: HeLa; test: Cytotoxicity against human HeLa cells after 3 days by MTT assay; details: 72 h, read-out: ED50 (the source's name)
Procedure, shortened: (§1)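 Cells grown in RPMI-1640 and seeded in 96-well plates for 4 h before samples were added at four concentrations. Incubation at 37 °C for 3 days, then MTT added for 5 h. Medium removed, formazan dissolved in DMSO with 10 min shaking, absorbance read at 550 nm. ED50 reported in µg/mL.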

[2] = test system: A549; test: Cytotoxicity against human A549 cells after 3 days by MTT assay; details: A549, 72 h, read-out: ED50 (the source's name); procedure, shortened: as §1
[3] = test system: DLD-1; test: Cytotoxicity against human DLD1 cells after 3 days by MTT assay; details: DLD-1, 72 h, read-out: ED50 (the source's name); procedure, shortened: as §1
[4] = test system: KB; test: Cytotoxicity against human KB cells after 3 days by MTT assay; details: 72 h, read-out: ED50 (the source's name); procedure, shortened: as §1
[5] = Cytotoxicity against human Medulloblastoma cells after 3 days by MTT assay; details: Medulloblastoma cell, 72 h, read-out: ED50 (the source's name); procedure, shortened: as §1
[6] = test system: MCF7; test: Cytotoxicity against human MCF7 cells after 3 days by MTT assay; details: MCF7, 72 h, read-out: ED50 (the source's name); procedure, shortened: as §1

| SMILES | EC50 [1] [µg/mL] | EC50 [2] [µg/mL] | EC50 [3] [µg/mL] | EC50 [4] [µg/mL] | EC50 [5] [µg/mL] | EC50 [6] [µg/mL] |
| --- | --- | --- | --- | --- | --- | --- |
| COc1cccc2c1C(=O)c1c(O)c3c(c(O)c1C2=O)C[C@@](O)(C(=O)CO)C[C@@H]3O[C@H]1C[C@H](N)[C@H](O)[C@H](C)O1 [DOXORUBICIN] | 0.1 (≈ 0.184 µM) | 0.1 (≈ 0.184 µM) | 0.1 (≈ 0.184 µM) | 0.1 (≈ 0.184 µM) | 0.1 (≈ 0.184 µM) | 0.1 (≈ 0.184 µM) |
| COc1cc(/C=C/C(=O)OC[C@H]2O[C@@](CO)(O[C@H]3O[C@H](COC(C)=O)[C@@H](OC(C)=O)[C@H](O)[C@H]3O)[C@@H](OC(=O)/C=C/c3ccc(O)c(OC)c3)[C@@H]2O)ccc1O [SMILASIDE A] | 8.9 (≈ 11.4 µM) | 7.1 (≈ 9.12 µM) | 11.6 (≈ 14.9 µM) | 11.2 (≈ 14.4 µM) | 11.3 (≈ 14.5 µM) | 10.8 (≈ 13.9 µM) |
| COc1cc(/C=C/C(=O)OC[C@H]2O[C@@](CO)(O[C@H]3O[C@H](CO)[C@@H](O)[C@H](O)[C@H]3OC(C)=O)[C@@H](OC(=O)/C=C/c3ccc(O)c(OC)c3)[C@@H]2O)ccc1O [SMILASIDE B] | > 20 | 12 (≈ 16.3 µM) | > 20 | > 20 | 9.4 (≈ 12.8 µM) | 10.3 (≈ 14 µM) |
| COc1cc(/C=C/C(=O)OC[C@H]2O[C@@](COC(=O)/C=C/c3ccc(O)cc3)(O[C@H]3O[C@H](CO)[C@@H](O)[C@H](O)[C@H]3O)[C@@H](OC(=O)/C=C/c3ccc(O)c(OC)c3)[C@@H]2O)ccc1O [SMILASIDE C] | > 20 | > 20 | > 20 | > 20 | > 20 | > 20 |
| COc1cc(/C=C/C(=O)OC[C@H]2O[C@@](COC(=O)/C=C/c3ccc(O)cc3)(O[C@H]3O[C@H](CO)[C@@H](O)[C@H](O)[C@H]3O)[C@@H](OC(=O)/C=C/c3ccc(O)c(OC)c3)[C@@H]2OC(C)=O)ccc1O [SMILASIDE D] | 7.3 (≈ 8.27 µM) | 8.4 (≈ 9.51 µM) | 2.7 (≈ 3.06 µM) | 13 (≈ 14.7 µM) | 11.9 (≈ 13.5 µM) | > 20 |
| COc1cc(/C=C/C(=O)OC[C@H]2O[C@@](COC(=O)/C=C/c3ccc(O)cc3)(O[C@H]3O[C@H](COC(C)=O)[C@@H](O)[C@H](O)[C@H]3O)[C@@H](OC(=O)/C=C/c3ccc(O)c(OC)c3)[C@@H]2O)ccc1O [SMILASIDE E] | 5.1 (≈ 5.78 µM) | 12.4 (≈ 14 µM) | 4.5 (≈ 5.1 µM) | 5.5 (≈ 6.23 µM) | 12.2 (≈ 13.8 µM) | 13 (≈ 14.7 µM) |
| COc1cc(/C=C/C(=O)OC[C@H]2O[C@@](COC(=O)/C=C/c3ccc(O)cc3)(O[C@H]3O[C@H](COC(C)=O)[C@@H](O)[C@H](O)[C@H]3OC(C)=O)[C@@H](OC(=O)/C=C/c3ccc(O)cc3)[C@@H]2O)ccc1O [SMILASIDE F] | 8.3 (≈ 9.28 µM) | > 20 | 5 (≈ 5.59 µM) | 9 (≈ 10.1 µM) | > 20 | 13 (≈ 14.5 µM) |
